CHOP inh = inhibitors of CHOP promoter induction, primary screen, cell-based, unfolded protein response, luciferase reporter; CHO-K1 CHOP-promoter luciferase, tunicamycin-induced, 15-18 h; inhibition, % at 10 µM; actives 3.8% (n = 220,000); AID 2732, 2010;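 active means compounds that reduced the stress-induced luciferase reporter signal by more than about 70% of percent inhibition, limit read from the data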
UPR CHOP act = activators of apoptotic CHOP UPR arm, primary screen, cell-based, CHO-CHOP luciferase reporter, luminescence, uHTS. UPR activation; percent of tunicamycin response over DMSO baseline. activation, % at 10 µM. actives 0.34% (n = 330,000);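 active means at 10 µM dose, activation of 40% or more, normalized to positive control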
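Assay system: CHO-CHOP cells, stable luciferase reporter of PERK-eIF2a-CHOP signalling / Buffer or medium: F12 plus 10% serum / Compound dosing: one dose, 10 µM in 0.5% DMSO / Times: 6 h compound treatment, 37 °C / Technique: luciferase luminescence / Read-out: % reporter activation, DMSO baseline versus tunicamycin full activation / Benchmarks: tunicamycin and DMSO controls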
Jurkat NFkB inh = inhibitors of induced NF-kB luciferase reporter, primary screen, TCR NF-kB activation inhibitor project, cell-based, luminescence, uHTS | Jurkat, PMA/ionomycin-induced NF-kB luciferase reporter | inhibition, % at 4 µM | actives 0.53% (n = 330,000) | AID 435003, 2010; in the data active means inhibition above about 50%
XBP1 UPR activ = activators of adaptive XBP1 UPR arm, primary screen, cell-based, CHO-XBP1 luciferase reporter, luminescence, uHTS; actives 0.33% (n = 330,000); activation, % at 20 µM; IRE1-XBP1 UPR activation; percent of tunicamycin response, DMSO as zero;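 active means versus positive control, 20 µM dose yields 30% or more activation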
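Assay system: CHO-XBP1 luciferase reporter cells; Schedule: 6 h treatment, 37 °C; Detection: glow luminescence from Steady-Glo reagent; Benchmarks: high control tunicamycin 10 µg/mL final, low control DMSO vehicle only.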
697 NFkB inh = inhibitors of PMA/ionomycin-induced NF-kB reporter, 697 cells, primary screen, B-cell NF-kB inhibitor project, cell-based, luminescence, uHTS | inhibition, % at 4 µM | 697 B-cell NF-kB luciferase reporter, 16 h | actives 0.33% (n = 330,000) | AID 435022, 2010; in the data active means inhibition above about 35%
CHOP inh conf = retest of CHOP induction inhibitors, confirmation, cell-based. shares compounds with CHOP inh. CHO-CHOP promoter luciferase reporter, tunicamycin-induced, luminescence. actives 45% (n = 2,100). inhibition, % at 10 µM;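 active means mean of three repeat readings of reporter signal inhibition above a set limit, cut at about 70% in these data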
Jurkat NFkB conf = PMA/ionomycin-induced NF-kB reporter inhibitors, Jurkat retest, confirmation, T-cell NF-kB inhibitor project, cell-based, luminescence, single concentration; Jurkat NF-kB luciferase, 16 h; shares compounds with Jurkat NFkB inh; inhibition, % at 4 µM; actives 27% (n = 2,700);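 active means inhibition reaching about 45% at 4 µM in either replicate, limit read from the data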
XBP1 UPR conf = IRE1-XBP1 UPR arm activators, confirmation, cell-based, CHO-XBP1 luciferase reporter, luminescence, single concentration; actives 63% (n = 1,000); activation, % at 20 µM; AID 485299, 2010; shares compounds with XBP1 UPR activ;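 active means reporter signal at least 30% of the positive control's activation in two or more of four replicate wells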
Of the large screens only hits and unclear results are named; the others gave an inactive call (follow-up assays come after a bar, where shown). Shown is part of a subset that was picked to be rich in hits.

C=C(C)COc1ccc(-c2[nH]ncc2Oc2ccccc2OC)c(O)c1	none
NC(=O)Cn1cnc2c(nnn2-c2ccc(F)cc2)c1=O	none (no result: CHOP inh)
CCOC(=O)C1CCN(C(=O)c2sccc2Cl)CC1	none
O=C(NCCCCc1ccccc1)C1CCCC1	none (no result: CHOP inh)
O=C1Nc2ccccc2/C1=N\N=C\c1ccc(O)c(O)c1	none
COc1ccc(-c2cn[nH]c2-c2ccc(O)cc2O)cc1OC	none (no result: CHOP inh)
COc1cc(NC(=O)c2csc(N)n2)cc(C(=O)Nc2cccc(C(F)(F)F)c2)c1	CHOP inh 79, Jurkat NFkB inh 64 | Jurkat NFkB conf inactive
O=C(CNc1ccccc1F)Nc1cccc2ccccc12	none (no result: CHOP inh)
O=c1cc(-c2ccccc2)[nH]c2cc(Cl)ccc12	Jurkat NFkB inh 65 | Jurkat NFkB conf 61
Cc1cc(=O)n2nc(N3CCC(C(=O)NCc4cccc(Br)c4)CC3)sc2n1	none (no result: CHOP inh)
CC(C)Cn1c2c(c(=O)[nH]c1=O)C(C(F)(F)F)(C(F)(F)F)N=C(CCC1CCCCC1)N2	CHOP inh 102, XBP1 UPR activ 33 | CHOP inh conf 82 | XBP1 UPR conf 38
COc1cc(CC(=O)OCC(=O)c2ccc3c(c2)OCCO3)cc(OC)c1OC	Jurkat NFkB inh 61 | Jurkat NFkB conf inactive
CN(Cc1ccco1)C(=O)Cn1cc(S(=O)(=O)N2CCCC2)c(S(=O)(=O)N2CCCC2)c1	none (no result: CHOP inh)
O=C(Cc1csc(Nc2nc(=S)[nH]c3ccccc23)n1)NCCCN1CCN(c2ccccc2F)CC1	CHOP inh 105, XBP1 UPR activ 64 | CHOP inh conf 85 | XBP1 UPR conf inactive
CCN1CCN(C(=O)CSc2cc(=O)n(C)c3ccccc23)CC1	none
CN(C)C(=O)CCc1ccc2c3c([nH]c2c1)[C@]1(C)[C@@H](C(=O)N2CCCCC2)C[C@H](CC(=O)NCc2ccco2)C(=O)N1CC3	none (no result: CHOP inh, Jurkat NFkB inh)
O=C(COc1ccc(Br)cc1)N/N=C1\SCC(=O)N1c1ccc(F)cc1	Jurkat NFkB inh 99 | Jurkat NFkB conf inactive
CCC(C)C(NC(=O)C1CCC(C)CC1)C(=O)Nc1ccc(OC)cc1OC (configuration not stated)	none
CCN1CCN(CC(=O)N2N=C(c3ccc(OC)cc3)CC2c2ccc(OC)cc2)C(=O)C1=O (configuration not stated)	none
Cn1c(C(=O)Nc2ccc3c(c2)OCO3)cc2sccc21	none | Jurkat NFkB conf inactive
Cc1cc(C)c2c(=O)n(CC(=O)N3CCC(N4CCCCC4)CC3)sc2n1	none
Cn1c(SCc2ccccc2Cl)nc2ccccc21	none
COC(=O)Nc1ccc(S(=O)(=O)N2CCCc3cccc(O)c32)cc1	none
S=C(Nc1ccccc1Cl)N1CCC(c2ccccc2)C1 (configuration not stated)	none
CCc1ccc(CCC(=O)Nc2ncc(Cc3ccccc3Cl)s2)o1	Jurkat NFkB inh 66.1 | Jurkat NFkB conf inactive
Cc1ccc(-c2nc3ccc(Cl)cc3n2OC(C)C(=O)O)cc1 (configuration not stated)	none | Jurkat NFkB conf inactive
O=C(Nc1ccccc1C(F)(F)F)c1cc2ccccc2o1	none (no result: CHOP inh) | Jurkat NFkB conf inactive
NC(=O)c1ccc(C(=O)N/N=C/c2cccc(Oc3ccccc3)c2)cc1	none (no result: CHOP inh)
COc1cc(/C=N\Nc2nc3ccccc3[nH]2)cc(OC)c1OC	none
O=C(O)c1ccc2c3n(nc2c1)-c1ccc(Cl)cc1CO3	Jurkat NFkB inh 59 (no result: CHOP inh) | Jurkat NFkB conf inactive
Fc1ccc(-c2cn3cc(C(F)(F)F)cc(Cl)c3n2)cc1	none | Jurkat NFkB conf inactive
O=C(c1ccccc1)N1N=C(C(F)(F)F)CC1(O)c1ccc(F)cc1 (configuration not stated)	none (no result: CHOP inh)
O=C(CSc1nccc(=O)[nH]1)NC1CCCC1	none (no result: CHOP inh)
Cc1cnc(NC(=O)C2CC(=O)N(c3cccc(Cl)c3)C2)s1 (configuration not stated)	Jurkat NFkB inh 75.5 (no result: CHOP inh) | Jurkat NFkB conf 72.4
COc1ccc(-c2nc(-c3ccc(Br)o3)no2)cc1	CHOP inh 75.8 | Jurkat NFkB conf inactive
CC(=O)c1sc(NC(=O)c2ccc(C(C)(C)C)cc2)nc1C	none | Jurkat NFkB conf inactive
CCOC(=O)C1=C(C)Nc2nnnn2C1c1ccccc1Cl (configuration not stated)	none
Cc1ccc2oc(C(=O)Nc3cc(C)on3)c(C)c2c1	none (no result: CHOP inh) | Jurkat NFkB conf inactive
CC1=C(OC(=O)c2ccc(Br)cc2)C(C)(C)C(c2ccccc2)OC1=O (configuration not stated)	none
COc1ccc(-c2nnc(SCC(=O)Nc3ccccc3OC)o2)cc1	none | Jurkat NFkB conf inactive
COc1ccc(C(CCNCc2ccc(F)cc2)c2ccc(F)cc2)cc1 (configuration not stated)	CHOP inh 101, XBP1 UPR activ 48 | CHOP inh conf 105 | XBP1 UPR conf 65
CN(C)CCCNS(=O)(=O)c1ccc(NC2CCCCCC2)c([N+](=O)[O-])c1	Jurkat NFkB inh 56 (no result: CHOP inh) | Jurkat NFkB conf inactive
Cc1cccc(OCC(=O)Nc2cc(NC(=O)COc3cccc(C)c3C)cc(C(=O)O)c2)c1C	none (no result: CHOP inh)
Oc1cccc(-c2nc3c4c(ncn3n2)-c2ccccc2CC42CCCC2)c1	CHOP inh 100, XBP1 UPR activ 31 | CHOP inh conf 83 | XBP1 UPR conf 50
Cc1csc2ncnc(NC3CCN(Cc4ccccc4)CC3)c12	Jurkat NFkB inh 68 | Jurkat NFkB conf 58
CC(C)CCOc1cccc(OCC(=O)Nc2ccncc2)c1	Jurkat NFkB inh 57 (no result: CHOP inh) | Jurkat NFkB conf 65
CCC/C(O)=C1\C(=O)CC(C)(C)CC1=Nc1ccc(OC)cc1OC	Jurkat NFkB inh 62 (no result: CHOP inh) | Jurkat NFkB conf inactive
COc1ccc(C(=O)NCCN2C(=O)S/C(=C\c3cccnc3)C2=O)cc1[N+](=O)[O-]	none

Assay outcomes as filed in PubChem BioAssay.
